From PubChem BioAssay
In the library only some 2.9% were active in any assay of this set; here they are far more common.
TRPC6 inh: mouse TRPC6 channel inhibitors, primary screen, cell-based, HEK293, membrane potential dye; ACh-evoked depolarization; hits give low values; B-score at 10 µM; hit rate 1.1% among 310,000; Short transient receptor potential channel 6 (Mus musculus), Q61143; AID 2553, 2010;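 active = B-score under library mean minus 3 SD, initial fluorescence not abnormally high, positive integrated signal ratio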;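 also: B-score derived from integrated fluorescence ratio over the kinetic read; more negative B-score means stronger inhibition of depolarization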
TRPC4 PAM: positive allosteric modulators of TRPC4, primary screen, cell-based, mouse TRPC4beta, HEK293 mu-opioid, Fluo-4 calcium | B-score at 10 µM | AID 2227, 2009 | hit rate 0.42% among 310,000 | Short transient receptor potential channel 4 (Mus musculus), Q9QUQ5 | DAMGO EC20, Fluo-4 Ca2+ flux; hits give high values;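 active = B-score of calcium response area above 5 SD of library B-scores, with initial fluorescence ratio within 5 SD of library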;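 also: B-score of integrated fluorescence ratio over time as area under calcium response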
TRPC6 activator: mouse TRPC6 channel activators, primary screen, cell-based, HEK293, membrane potential dye; B-score at 10 µM; AID 2550, 2010; HEK293-TRPC6 membrane potential dye fluorescence; hits give high values; Short transient receptor potential channel 6 (Mus musculus), Q61143; hit rate 0.13% among 310,000;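 active = B-score of the integrated fluorescence ratio above library mean plus 3 SD, and starting fluorescence ratio within library mean plus 5 SD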;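 also: higher score means more depolarization so channel activation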
Kir21 block: inhibitors of mouse Kir2.1 inward-rectifier potassium channel; B-score at 10 µM; HEK293-Kir2.1, FluxOR thallium flux fluorescence; hits give low values; Inward rectifier potassium channel 2 (Mus musculus), P35561; hit rate 0.85% among 310,000;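 active = fluorescence ratio B-score at or below minus 3 SD of library scores, with starting-brightness B-score within 2 SD, cut at about -4.2 in these data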;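 also: channel flux triggered by added potassium and thallium sulfate stimulus; B-score of peak minus minimum fluorescence over baseline after thallium stimulus; more negative B-score means stronger Kir2.1 block with less thallium influx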
TRPC4 act: activators of mouse TRPC4 channel, primary screen, Fluo4 calcium, HEK293 TRPC4beta/mu-opioid cells | Short transient receptor potential channel 4 (Mus musculus), Q9QUQ5 | Fluo4 calcium fluorescence; hits give high values | B-score at 10 µM | hit rate 0.49% among 310,000 | AID 2237, 2010;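 active = B-score above 5 SD of library B-scores, and initial fluorescence ratio not above library mean plus 5 SD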;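 also: positive B-score marks a calcium rise read as TRPC4 activation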
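Material: TRPC4beta and mu-opioid receptor HEK293 stable cells | Incubation: 45 min room-temperature Fluo4 loading, 110 s read | Detection: Kinetic Fluo4 calcium fluorescence | Measure: Integrated baseline-normalised fluorescence ratio, converted to per-well B score | Benchmarks: Low control buffer alone, high control maximal DAMGO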
TRPC4 inh: inhibitors of mouse TRPC4 channel, primary screen, Fluo4 calcium, HEK293 TRPC4beta/mu-opioid cells; DAMGO-evoked Fluo4 calcium flux; hits give low values; B-score at 10 µM; hit rate 0.39% among 300,000; AID 2247, 2010;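 active = B-score over 3 SD under the library average, no early fluorescence shift, positive overall ratio signal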
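Material: HEK293 cells with stable TRPC4beta plus mu-opioid receptor expression; probe or stimulus: DAMGO in two steps, submaximal then maximal; technique: Fluo4 calcium fluorescence by kinetic imaging, 5 s 1 Hz baseline; measure: integrated fluorescence ratio relative to baseline, converted to per-well B score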
TRPC4 sel inh 2: second selectivity test of TRPC6 inhibitors: effect on mouse TRPC4; shares compounds with TRPC6 inh; HEK293 TRPC4/MOR, membrane potential dye fluorescence; channel activated by saturating DAMGO dose; inhibition, % at 10 µM; hit rate 42% among 920; AID 2776;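 active = compounds whose fluorescence signal differed from control wells by over 3 SD, either direction, in both duplicate plates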
TRPC4 spec: mouse TRPC4 modulation by TRPC6 hits, confirmation, selectivity assay for TRPC6 inhibitor project, cell-based, HEK293 TRPC4/mu-opioid, membrane potential dye. shares compounds with TRPC6 inh. membrane potential fluorescence. activity change, negative = inhibition, % at 10 µM. hit rate 61% among 920. AID 2777, 2010;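 active = rise or fall in signal beyond 3 SD of buffer-only wells in both replicate plates, either sign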;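 also: integrated kinetic ratio of fluorescence range over baseline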
HEK293 MPD ctr 2-1: nonspecific membrane potential effects, parental HEK293, confirmation, counter-screen for TRPC6 inhibitor project, cell-based, second counter screen | shares compounds with TRPC6 inh | parental HEK293 membrane potential dye fluorescence; maximal acetylcholine challenge after compound addition | signal change vs control, % at 10 µM | hit rate 31% among 920;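 active = membrane potential signal moving either way by over 3 SD of the maximum-effect control, in both duplicate plates, meaning non-specific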
HEK293 MPD ctr-1: membrane potential modulation in parental HEK293, confirmation, counter-screen for TRPC6 inhibitor project, cell-based; shares compounds with TRPC6 inh; parental HEK293 membrane potential dye fluorescence; membrane potential signal change, % at 10 µM; hit rate 60% among 920; AID 2780, 2010;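 active = membrane potential signal shifting up or down by more than 3 SD of buffer-only wells, on both duplicate plates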
HEK293 MPD ctr-2: parental HEK293 membrane potential modulation, confirmation, counter-screen for TRPC6 modulator project, cell-based; membrane potential signal change, % at 10 µM; hit rate 51% among 2,400; shares compounds with TRPC6 inh; membrane potential dye fluorescence;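 active = membrane potential signal moves up or down beyond 5 SD from buffer-only wells, on both duplicate plates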
HEK293 MPD ctr 2-2: second check of TRPC6 modulator effects in parental HEK293 cells; inhibition, % at 10 µM; hit rate 14% among 2,400; shares compounds with TRPC6 inh; membrane potential dye fluorescence; after compound, maximal acetylcholine stimulation;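 active = membrane potential signal drops by more than 5 SD from the mean control signal, in both duplicate plates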;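 also: plate controls were acetylcholine ECmax control wells for no effect and buffer only wells for full effect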
TRPC4 ctr mod: TRPC4 modulation by TRPC6 hit compounds, confirmation, selectivity assay for TRPC6 modulator project, cell-based, HEK293 TRPC4/mu-opioid, membrane potential dye, mouse; membrane potential fluorescence; shares compounds with TRPC6 inh; percent change from control (negative = decrease, positive = increase), % at 10 µM; hit rate 69% among 2,400;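 active = membrane potential signal moved up or down beyond 5 SD of buffer control wells, in both duplicate plates, actives on both sides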;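 also: plate controls were assay buffer wells for no effect and DAMGO maximal-effect wells for full effect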
TRPC4 ctr inh 2: mouse TRPC4 off-target activity of TRPC6 modulators, second screen. shares compounds with TRPC6 inh. HEK293 TRPC4/mu-opioid, membrane potential dye fluorescence; stimulated with maximal-effect DAMGO. inhibition, % at 10 µM. hit rate 55% among 2,400. AID 488928;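 active = drop in membrane potential signal beyond 5 SD of the control wells in both duplicate plates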;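 also: TRPC4 counter screen for TRPC6 hits run under conditions tuned for TRPC6 not TRPC4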
TRPC6 block conf: mouse TRPC6 channel inhibitors, confirmation, HEK293 cells, membrane potential dye, duplicate. shares compounds with TRPC6 inh. ACh-evoked depolarization. inhibition, % at 10 µM. hit rate 43% among 3,300;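 active = fluorescence ratio falls more than 5 SD below the full-stimulation control mean, in both duplicate runs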;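 also: integrated fluorescence ratio of peak minus minimum over baseline after agonist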
TRPC6 act conf: mouse TRPC6 channel activators, confirmation, HEK293 cells, membrane potential dye, duplicate. shares compounds with TRPC6 inh. HEK293-TRPC6 membrane potential dye fluorescence, FDSS. activation, % at 10 µM. hit rate 11% among 2,800. AID 488961, 2010;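 active = ratio signal rise beyond 5 SD above unstimulated control wells' mean, seen in both duplicate runs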;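 also: plate controls were buffer EC0 wells for no effect and acetylcholine ECmax response for full effect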
Numbers without * were called inactive; i = inactive; x = not tested or not shown.

SMILES	TRPC6 inh	TRPC4 PAM	TRPC6 activator	Kir21 block	TRPC4 act	TRPC4 inh	TRPC4 sel inh 2	TRPC4 spec	HEK293 MPD ctr 2-1	HEK293 MPD ctr-1	HEK293 MPD ctr-2	HEK293 MPD ctr 2-2	TRPC4 ctr mod	TRPC4 ctr inh 2	TRPC6 block conf	TRPC6 act conf
CN1CCN(CCCn2cnc3c(=O)oc4ccccc4c32)CC1	-5.1*	i	i	-0.51	i	i	x	x	x	x	-269%*	i	-48%*	i	i	i
O=C(COc1ccc(Br)cc1Br)NNC(=O)c1cccs1	i	i	i	-0.53	i	i	x	x	x	x	x	x	x	x	x	x
O=C(O)C(Cc1ccc(Cl)cc1)NS(=O)(=O)c1ccc(Cl)cc1 (stereo not drawn)	i	i	i	-0.54	i	i	x	x	x	x	x	x	x	x	x	x
CCNc1nc(NC(C)CC)nc(ON=C(C)C)n1 (stereo not drawn)	i	i	i	0.41	i	i	x	x	x	x	x	x	x	x	x	x
COc1ccc(CNC(C)C23CC4CC(CC(C4)C2)C3)c(OC)c1OC (stereo not drawn)	-8.1*	i	i	-2	i	i	i	35%*	i	19%*	x	x	x	x	96%*	x
CCN(CCn1cccn1)C(=O)c1cccc(OC2CCN(S(C)(=O)=O)CC2)c1	i	i	i	-0.47	i	i	x	x	x	x	x	x	x	x	x	x
O=C(CSc1nnc(C2CC2)n1Cc1ccccc1)c1cc2ccccc2o1	-5.2*	i	i	-4.5*	i	i	x	x	x	x	169%*	i	24%*	i	i	x
Cc1oc(-c2ccc(Cl)cc2)nc1CN1CCC(C(=O)N2CCN(Cc3ccccc3)CC2)CC1	i	i	12*	0.16	i	i	x	x	x	x	226%*	i	40%*	68%*	i	129%*
Cc1ccc(C2CC(=O)c3cnc(N4CCN(c5ccccc5)CC4)nc3C2)cc1 (stereo not drawn)	i	i	i	0.27	i	i	x	x	x	x	x	x	x	x	x	x
COc1ccccc1N1CCN(C2=Nc3cccc4cccc2c34)CC1	-8.7*	i	i	-0.09	i	i	x	x	x	x	-214%*	79%*	-45%*	84%*	60%*	i
O=C(c1cccc(C(=O)N(c2ccccn2)C2CCCCC2)c1)N(c1ccccn1)C1CCCCC1	i	i	i	0.42	i	i	x	x	x	x	x	x	x	x	x	x
Cc1[nH]n(-c2ccccc2)c(=O)c1CCO	i	i	i	1.2	i	i	x	x	x	x	x	x	x	x	x	x
Cc1cc(C)cc(N(C(=O)c2snc(C(N)=O)c2N)C(C(=O)NCC2CCCO2)c2ccc(C)o2)c1 (stereo not drawn)	-5.4*	i	i	0.58	i	i	x	x	x	x	i	i	18%*	40%*	i	x
Cn1ccnc1C1CCCCN1Cc1nc(-c2ccc3c(c2)OCO3)no1 (stereo not drawn)	-5.3*	i	i	-0.79	i	i	x	x	x	x	184%*	62%*	44%*	40%*	48%*	x
Cc1cccc(CS(=O)(=O)Cc2ccc(C(=O)NC3CCCCCC3)o2)c1	i	i	i	0.28	i	i	x	x	x	x	x	x	x	x	x	x
CN(/C(=N/S(=O)(=O)c1ccccc1)c1ccccc1)S(=O)(=O)c1ccccc1	-6.5*	i	i	-1.4	i	i	x	x	x	x	i	i	10%*	i	i	i
COc1cccc(C(=O)C2CCCN(Cc3cccn3-c3ccccn3)C2)c1 (stereo not drawn)	-5.9*	i	i	-1.8	i	-7*	x	x	x	x	146%*	i	14%*	84%*	60%*	x
CCOC(=O)c1ccc(NC(=O)CC2C(=O)N(c3ccc(F)cc3)C(=O)N2CCC(C)C)cc1 (stereo not drawn)	-5.8*	i	i	-0.11	i	i	x	x	x	x	i	i	i	i	42%*	x
CCOC(=O)N1CCN(C(=O)CCN2C(=O)/C(=C\c3ccccc3OC)SC2=S)CC1	i	i	i	-0.06	i	i	x	x	x	x	x	x	x	x	x	x
CCC(C)[C@H]1CNCCN1CCc1cc(C(F)(F)F)cc(C(F)(F)F)c1 (stereo partly drawn)	-7.2*	i	i	-2.7	i	i	54%*	i	i	i	x	x	x	x	i	i
COc1ccc(CNc2ccc(Cl)cc2)cc1Cn1ccnc1	-5.2*	i	i	-4.3*	i	i	x	x	x	x	i	i	i	56%*	i	i
